SMILES strings stand for the structures. The source made the active and inactive calls.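 The calls were made as follows, unless noted: active = viability at or below 30% in both replicate assays; inconclusive = viability at or below 30% in just one of the two assays; inactive = the rest.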

15 molecules from PubChem BioAssay can be followed below.

The nature of assay [1]: Her2 expression decrease, cell viability multiplex – SKBR3 breast tumor cells, AlphaScreen, ATP viability, primary screen (AID 461;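 active = Her2 level under about 52% in both replicate screens, with viability over 70% of control, limit read from the data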;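 as to Her2 level: lower value means less Her2 protein in the cells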;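 as to viability: percent of carrier control wells set as 100% viability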). Conditions: SKBR3 Her2 protein level, 18-24 h, measured here: SKBR3 viability, ATP luminescence, at 10 µM. Background: In Alpha technology, singlet oxygen from a donor bead excites a nearby acceptor bead.
In assay [2] the target is Receptor tyrosine-protein kinase erbB-2 (Homo sapiens) (UniProt P04626). The description is as above. The note with it: 18-24 h, at 10 µM, stronger effect = lower value.
Chain of Receptor tyrosine-protein kinase erbB-2 (Homo sapiens) (P04626 whole entry, looked up): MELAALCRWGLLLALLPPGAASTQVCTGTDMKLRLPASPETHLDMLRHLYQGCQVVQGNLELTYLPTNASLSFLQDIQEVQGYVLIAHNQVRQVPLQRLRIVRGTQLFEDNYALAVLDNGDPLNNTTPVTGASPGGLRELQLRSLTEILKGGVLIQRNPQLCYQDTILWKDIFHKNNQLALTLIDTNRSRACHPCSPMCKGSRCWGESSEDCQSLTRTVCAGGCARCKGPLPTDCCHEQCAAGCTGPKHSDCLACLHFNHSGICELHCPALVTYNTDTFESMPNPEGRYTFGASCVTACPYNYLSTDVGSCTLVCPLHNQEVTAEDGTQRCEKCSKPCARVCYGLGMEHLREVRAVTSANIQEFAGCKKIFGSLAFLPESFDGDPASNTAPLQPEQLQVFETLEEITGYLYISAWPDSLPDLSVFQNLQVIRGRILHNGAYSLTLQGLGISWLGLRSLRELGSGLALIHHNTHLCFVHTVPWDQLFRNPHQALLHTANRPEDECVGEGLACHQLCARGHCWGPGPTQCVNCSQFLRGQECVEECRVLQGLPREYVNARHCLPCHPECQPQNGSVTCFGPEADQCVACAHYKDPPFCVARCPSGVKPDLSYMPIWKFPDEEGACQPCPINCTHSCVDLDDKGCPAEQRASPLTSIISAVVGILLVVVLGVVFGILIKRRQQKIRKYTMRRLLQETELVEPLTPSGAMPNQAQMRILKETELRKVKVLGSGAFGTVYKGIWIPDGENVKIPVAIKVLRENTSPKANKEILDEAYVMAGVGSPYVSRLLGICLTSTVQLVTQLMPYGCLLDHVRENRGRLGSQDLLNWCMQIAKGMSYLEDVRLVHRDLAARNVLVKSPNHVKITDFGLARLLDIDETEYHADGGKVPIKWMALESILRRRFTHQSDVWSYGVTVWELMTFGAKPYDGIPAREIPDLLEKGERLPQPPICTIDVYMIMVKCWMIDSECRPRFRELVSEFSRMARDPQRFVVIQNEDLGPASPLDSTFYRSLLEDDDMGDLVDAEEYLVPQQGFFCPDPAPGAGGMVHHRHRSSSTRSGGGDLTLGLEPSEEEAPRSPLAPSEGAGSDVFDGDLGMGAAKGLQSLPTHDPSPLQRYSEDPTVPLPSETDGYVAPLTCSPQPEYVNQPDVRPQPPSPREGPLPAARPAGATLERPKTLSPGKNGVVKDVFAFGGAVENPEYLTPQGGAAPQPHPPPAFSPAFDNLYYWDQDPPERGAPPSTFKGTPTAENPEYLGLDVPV
Assay [3] is described as follows: reduced viability of SK-BR-3 breast cancer cells – cell-based, 24 h, human, pilot screen (AID 572;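 active = viability at or below 10% of carrier control in both of two separate runs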;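 also: compound exposure lasted between 18 and 24 h rather than exactly 24 h; 100% = carrier-treated control wells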). The note with it: SK-BR-3 viability, CellTiter-Glo luminescence, at 10 µM, stronger effect = lower value. In general terms: In ATP-based viability assays light output follows the ATP content of the culture.
The nature of assay [4]: HUVEC growth inhibition – cell-based, human, primary screen (AID 575).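 Also: 100% = median of untreated cell wells with 0.1% DMSO on each plate.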 Conditions: HUVEC proliferation, CellTiter-Glo luminescence, 72 h; at 10 µM; stronger effect = lower value. The gist of the method:
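Timing: 72 h treatment at 37 °C; material: HUVEC primary cells; technique: CellTiter-Glo luminescence measuring cellular ATP; controls: vehicle and MePR control wells; measure: percent of median DMSO-control luminescence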

Assay [5] is described as follows: H69AR cell proliferation blockers – human, duplicate replicates, primary screen (AID 580;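 active = viability at or under a set limit in both replicates, limit being median viability minus 3 SD, cut at about 48% in these data, passing the limit was not always enough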;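 also: 100% = mean luminescence of untreated wells and 0% = no signal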). The note with it: H69AR lung tumor cells viability, ATP luminescence, 72 h; at 10 µM; stronger effect = lower value.
A short description of assay [6]: MRP1 drug-resistance reversers in H69AR cells – cell-based, doxorubicin co-treatment, pilot screen (AID 601;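 active = viability loss from added drug above about 55%, and viability with drug at most 40%, in both replicates, limit read from the data, passing the limit was not always enough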). Conditions: CellTiter-Glo, 72 h, at 10 µM; for differential viability (reversal): stronger effect = higher value.
Assay [7] can be described thus: yeast transport mutant growth inhibition pilot in 384-well plates, post-Golgi transport modulator project (AID 636; in the data active = inhibition above about 31%). The note with it: absorbance 615 nm, about 18 h, stronger effect = higher value.
Assay [8] is described as follows: growth suppression of yeast trafficking mutant, preliminary HTS, modulators of trafficking downstream of Golgi apparatus project, 1536-format plate, OD 615 nm (AID 637; in the data active = inhibition above about 30%). The note with it: yeast transport mutant growth, absorbance 615 nm, 18 h; stronger effect = higher value.
[9] abbreviates: H69AR cells + 2 uM doxorubicin, measured here: viability with 2 uM doxorubicin, stronger effect = lower value.
The mark [10] stands for this setting: H69AR cells, compound alone cytotoxicity.

The viability is a read-out of living cells in per cent, often relative to untreated cells. For orientation: inhibition means the drop in the measured response relative to a control, in per cent. With `COc1cccc(-n2nnnc2SCC(=O)NCc2ccco2)c1`, the viability in assay [1] is 117%; in assay [3] it was 117% (inactive); in assay [4], 90.5% (inactive); in assay [5], 83.2% (inactive); in assay [6] (setting [9]), 77.2%; in assay [6] (setting [10]), 83.2%. In addition, the Her2 level in assay [2] was 92.5% (inactive). The differential viability (reversal) in assay [6] (H69AR cells + 2 uM doxorubicin) was 5.98% (inactive). Further, the inhibition is -4.8% (inactive) in assay [7] and 4.52% (inactive) in assay [8].
As for `Cn1c(=O)[nH]c(=O)c2c1nc(N1CCNCC1)n2CCOc1ccccc1`, the viability in assay [1] was 79.5%; in assay [3], 79.5% (inactive); in assay [4] it was 81.1% (inactive); in assay [5] it was 82% (inactive); in assay [6] (setting [9]), 90.6%; in assay [6] (setting [10]), 82%. Also, in assay [2], the Her2 level was 108% (inactive). Besides, the differential viability (reversal) in assay [6] (H69AR cells + 2 uM doxorubicin) is -8.6% (inactive). The values for the inhibition in assay [7] and in assay [8] were 4.32% (inactive) and 10.8% (inactive), respectively.
Consider `Cc1noc(NS(=O)(=O)c2ccc(N3C(=O)c4ccccc4C3=O)cc2)c1C`, for which the viability in assay [1] is 116%; in assay [3] it was 116% (inactive); in assay [4], 99.1% (inactive); in assay [5] it was 107% (inactive); in assay [6] (setting [9]) it was 106%; in assay [6] (setting [10]), 107%. Further, the Her2 level in assay [2] is 98% (inactive). For the same molecule, the differential viability (reversal) in assay [6] (H69AR cells + 2 uM doxorubicin) was 0.49% (inactive). For the same molecule, the inhibition in assay [7] is -3.47% (inactive); in assay [8] it was 2.58% (inactive).
As for `O=C(Nc1ccc2c(c1)OCCO2)C1CCCN(S(=O)(=O)c2cnc[nH]2)C1` (stereo not given), the viability is 82.5% in assay [1]; 82.5% (inactive) in assay [3]; 100% (inactive) in assay [4]; 94.7% (inactive) in assay [5]; 86.2% in assay [6] (setting [9]); 94.7% in assay [6] (setting [10]). Besides, the Her2 level in assay [2] was 111% (inactive). Moreover, the differential viability (reversal) in assay [6] (H69AR cells + 2 uM doxorubicin) was 8.45% (inactive). Besides, the inhibition was -3.2% (inactive) in assay [7] and -3.93% (inactive) in assay [8].
In the case of `COc1ccc(-c2cn3c(C)c(C(=O)Nc4cc(NC(C)=O)ccc4OC)sc3n2)cc1`, the viability in assay [1] was 92%; in assay [3], 92% (inactive); in assay [4], 71.5% (inactive); in assay [5] it was 20.2% (active); in assay [6] (setting [9]), 63.1%; in assay [6] (setting [10]), 20.2%. Also, in assay [2], the Her2 level was 79.5% (inactive). Besides, in assay [6] (H69AR cells + 2 uM doxorubicin), the differential viability (reversal) is -42.9% (inactive). In addition, the inhibition in assay [7] is -5.73% (inactive); in assay [8], -2.13% (inactive).
For `CC1CCN(CC(O)COC2CCC(C(C)(C)C)CC2)CC1` (stereo not given), the viability in assay [1] was 82%; in assay [3] it was 82% (inactive); in assay [4] it was 73.8% (inactive); in assay [5], 74.5% (inactive); in assay [6] (setting [9]), 71.4%; in assay [6] (setting [10]), 74.5%. The Her2 level in assay [2] was 76% (inactive). Also, in assay [6] (H69AR cells + 2 uM doxorubicin), the differential viability (reversal) was 3.15% (inactive). For the same molecule, the inhibition in assay [7] was 97.8% (active); in assay [8], 84.4% (active).
Take `CC(C(=O)Nc1ccccc1-c1ccccc1)N1CCOCC1` (stereo not given): the viability in assay [1] is 108%; in assay [3], 108% (inactive); in assay [4], 104% (inactive); in assay [5], 96.1% (inactive); in assay [6] (setting [9]) it was 97.1%; in assay [6] (setting [10]) it was 96.1%. Moreover, the Her2 level in assay [2] was 97.5% (inactive). The differential viability (reversal) in assay [6] (H69AR cells + 2 uM doxorubicin) was -1.07% (inactive). The values for the inhibition in assay [7] and in assay [8] were -10.6% (inactive) and -4.13% (inactive), respectively.
Turning to `N#CC1=C(SCC(=O)c2cc3ccccc3oc2=O)NC(=O)C(C#N)C12CCCC2` (stereo not given), the viability in assay [1] was 92%; in assay [3], 92% (inactive); in assay [4], 72.1% (inactive); in assay [5], 86.5% (inactive); in assay [6] (setting [9]), 80.1%; in assay [6] (setting [10]) it was 86.5%. The Her2 level in assay [2] is 76% (inactive). Also, in assay [6] (H69AR cells + 2 uM doxorubicin), the differential viability (reversal) was 6.35% (inactive). Also, the inhibition in assay [7] was -3.2% (inactive); in assay [8], 0.32% (inactive).
On to `CC1=C(C(=O)OCCOC(C)C)C(c2cc3c(cc2Br)OCO3)C2=C(CCCC2=O)N1` (stereo not given), for which the viability in assay [1] is 102%; in assay [3], 102% (inactive); in assay [4], 86.2% (inactive); in assay [5], 80.8% (inactive); in assay [6] (setting [9]), 78.9%; in assay [6] (setting [10]) it was 80.8%. Also, the Her2 level in assay [2] is 111% (inactive). Further, the differential viability (reversal) in assay [6] (H69AR cells + 2 uM doxorubicin) is 1.89% (inactive). The inhibition in assay [7] is -2.8% (inactive); in assay [8] it was 6.07% (inactive).
`O=C(COC(=O)C1CC(=O)N(c2ccccc2)C1)c1ccccc1` (stereo not given): the viability was 99.5% in assay [1]; 99.5% (inactive) in assay [3]; 101% (inactive) in assay [4]; 86.6% (inactive) in assay [5]; 96.5% in assay [6] (setting [9]); 86.6% in assay [6] (setting [10]). Moreover, the Her2 level in assay [2] is 107% (inactive). Besides, the differential viability (reversal) in assay [6] (H69AR cells + 2 uM doxorubicin) was -9.89% (inactive). Also, the values for the inhibition in assay [7] and in assay [8] were 4.1% (inactive) and -6.67% (inactive), respectively.
`O=C(O)C1CC(=O)N(Cc2ccccc2)C1` (stereo not given): the viability was 109% in assay [1]; 109% (inactive) in assay [3]; 91.2% (inactive) in assay [4]; 90.2% (inactive) in assay [5]; 89.8% in assay [6] (setting [9]); 90.2% in assay [6] (setting [10]). The Her2 level in assay [2] was 96.5% (inactive). Also, in assay [6] (H69AR cells + 2 uM doxorubicin), the differential viability (reversal) is 0.445% (inactive). In addition, the inhibition was -5.39% (inactive) in assay [7] and 6.23% (inactive) in assay [8].
As for `CCOC(=O)c1cc(C)n(CCCN2CCOCC2)c1C`, the viability in assay [1] is 90.5%; in assay [3], 90.5% (inactive); in assay [4], 92.4% (inactive); in assay [5], 91.1% (inactive); in assay [6] (setting [9]) it was 95.2%; in assay [6] (setting [10]) it was 91.1%. In addition, the Her2 level in assay [2] is 85% (inactive). Besides, the differential viability (reversal) in assay [6] (H69AR cells + 2 uM doxorubicin) is -4.19% (inactive). In addition, the inhibition in assay [7] was -0.66% (inactive); in assay [8], 1.11% (inactive).
In the case of `CC(=O)c1cccc(S(=O)(=O)N2CCC(n3nnc4cc(F)ccc43)CC2)c1`, the viability in assay [1] was 88%; in assay [3], 88% (inactive); in assay [4] it was 92.9% (inactive); in assay [5], 93.9% (inactive); in assay [6] (setting [9]), 85.8%; in assay [6] (setting [10]), 93.9%. In addition, in assay [2], the Her2 level is 92.5% (inactive). The differential viability (reversal) in assay [6] (H69AR cells + 2 uM doxorubicin) was 8.11% (inactive). Besides, the results for the inhibition in assay [7] and in assay [8] were -5.14% (inactive) and -2.62% (inactive), respectively.
Regarding `O=C(Nc1ccc(CN2CCOCC2)cc1)c1cc2ccccc2oc1=O`, the viability in assay [1] is 99.5%; in assay [3], 99.5% (inactive); in assay [4], 92.2% (inactive); in assay [5], 82.6% (inactive); in assay [6] (setting [9]), 80.6%; in assay [6] (setting [10]), 82.6%. Further, the Her2 level in assay [2] is 88% (inactive). In addition, the differential viability (reversal) in assay [6] (H69AR cells + 2 uM doxorubicin) was 2.02% (inactive). The figures for the inhibition in assay [7] and in assay [8] were -2.37% (inactive) and 3.39% (inactive), respectively.
Consider `CCOc1cc(C(=O)NCc2nnc(SCC(=O)OC)n2C)cc(OCC)c1OCC`, for which the viability in assay [1] is 98%; in assay [3] it was 98% (inactive); in assay [4], 104% (inactive); in assay [5] it was 95.8% (inactive); in assay [6] (setting [9]), 87.5%; in assay [6] (setting [10]), 95.8%. Moreover, the Her2 level in assay [2] is 85% (inactive). Moreover, the differential viability (reversal) in assay [6] (H69AR cells + 2 uM doxorubicin) is 8.31% (inactive). Further, the inhibition in assay [7] was -6.84% (inactive); in assay [8], -2% (inactive).
